Sampled rows, rich in hits. Any-hit rate of the full collection: about 1.6%.
HKDC1 inhibitor = HKDC1 hexokinase inhibitors, primary screen, biochemical, fluorescence, uHTS; Q2TB90; recombinant HKDC1, G6PDH/diaphorase resazurin coupled fluorescence; inhibition, % at 20 µM; hit rate 0.16% among 340,000; AID 493160, 2011;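 active means inhibition above about 35% when tested at 20 µM, limit read from the data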;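 further: plate controls were DMSO wells with enzyme for no effect and DMSO wells lacking enzyme for full effect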
Target sequence (Q2TB90 whole entry, looked up): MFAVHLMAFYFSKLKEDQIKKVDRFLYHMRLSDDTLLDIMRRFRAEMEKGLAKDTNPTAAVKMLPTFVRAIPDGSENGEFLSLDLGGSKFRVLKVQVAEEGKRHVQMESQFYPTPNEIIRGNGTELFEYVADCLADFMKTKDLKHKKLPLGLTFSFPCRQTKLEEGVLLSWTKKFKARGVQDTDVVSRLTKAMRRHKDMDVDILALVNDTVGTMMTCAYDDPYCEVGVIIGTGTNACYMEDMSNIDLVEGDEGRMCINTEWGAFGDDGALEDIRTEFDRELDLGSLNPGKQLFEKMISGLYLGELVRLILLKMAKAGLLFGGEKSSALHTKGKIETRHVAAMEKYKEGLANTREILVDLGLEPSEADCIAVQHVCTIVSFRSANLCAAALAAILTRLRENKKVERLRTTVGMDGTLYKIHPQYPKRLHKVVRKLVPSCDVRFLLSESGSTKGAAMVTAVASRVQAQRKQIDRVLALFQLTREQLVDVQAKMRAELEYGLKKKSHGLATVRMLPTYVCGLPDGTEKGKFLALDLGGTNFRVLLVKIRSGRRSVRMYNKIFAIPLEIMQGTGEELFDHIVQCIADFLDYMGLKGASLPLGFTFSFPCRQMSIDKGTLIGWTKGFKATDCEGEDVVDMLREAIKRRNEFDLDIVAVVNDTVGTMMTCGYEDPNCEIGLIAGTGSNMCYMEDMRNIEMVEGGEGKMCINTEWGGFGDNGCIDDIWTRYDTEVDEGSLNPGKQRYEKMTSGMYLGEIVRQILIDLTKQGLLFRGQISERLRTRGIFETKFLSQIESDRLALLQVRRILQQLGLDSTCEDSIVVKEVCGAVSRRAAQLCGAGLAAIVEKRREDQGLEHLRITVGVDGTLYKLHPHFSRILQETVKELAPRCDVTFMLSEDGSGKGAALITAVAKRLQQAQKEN
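Incubation: 90 min at room temperature in dark / Material: recombinant HKDC1 (HK5) hexokinase enzyme, produced in-house / Quantity: enzyme 5 µg/mL final / Compound: one dose of 20 µM, 1% DMSO / Reagent: glucose and ATP substrates / Buffer or medium: Tris pH 8.0 buffer with MgCl2, Tween-20, BSA, BME / Technique: resorufin fluorescence at 613 nm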
PKA-R2B activ = activators of PKA-R2B holoenzyme, primary screen, biochemical, fluorescence polarization, Cy5-IP20, human | cAMP-dependent protein kinase catalytic subunit beta (Homo sapiens) + cAMP-dependent … | PKA-R2B holoenzyme dissociation; R2B truncated from residue 108, S112A mutant; 0% DMSO only, 100% 113 µM cGMP | activation, % at 11.4 µM | hit rate 0.079% among 340,000 | AID 504700, 2011;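 active means activation above a cutoff set at the mean over all compounds plus 3 SD, cut at about 18% in these data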;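 further: higher means more holoenzyme dissociation and a rise in polarization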
PfG6PD inh = PfG6PD enzyme inhibitors, primary screen, biochemical, fluorescence intensity, uHTS | PfGluPho enzyme, NADPH resazurin-diaphorase fluorescence | hit rate 0.78% among 350,000 | AID 504690, 2011 | inhibition, % at 20 µM;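 active means inhibition reaching at least a set limit at 20 µM in the primary screen, cut at about 59% in these data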;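 further: 0% = DMSO wells with substrate and 100% = DMSO wells lacking glucose-6-phosphate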
ATG4B inh = ATG4B protease inhibitors, primary screen, biochemical, fluorescence, uHTS; hit rate 0.51% among 340,000; ATG4B cleavage of LC3-PLA2, NBD-HPC fluorescence, 1 h; AID 504462, 2011; inhibition, % at 8.33 µM; in the data active means inhibition above about 40%
PKA-R1A act = activators of PKA-R1A holoenzyme, primary screen, biochemical, fluorescence polarization, Cy5-IP20, bovine R1A, mouse PKAc | AID 504707, 2011 | PKA-R1A dissociation; scaled: DMSO 0%, 113 µM cGMP 100% | activation, % at 11.4 µM | hit rate 0.083% among 340,000;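 active means percent activation above the mean of all tested compounds plus 3 SD, cut at about 19% in these data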;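 further: higher means more PKAc released from R1A so a rise in polarization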
T cell modulator = modulators of CD8 T cell-vesicle binding, primary screen, mouse 2C CD8+ T cells, flow cytometry; response (vesicle binding), % at 7 µM; hit rate 0.068% among 330,000; 2C CD8+ T cell-vesicle binding; stronger effect = lower value;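 active means response, share of CD8 T cells binding vesicles, and their 90th percentile fluorescence all below set limits, cut at about 80% in these data, passing the limit was not always enough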;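 further: values below 100% mean blocked vesicle binding to the CD8+ T cells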
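Also added: QL9-peptide-loaded Drosophila micro-vesicles bearing Ld, ICAM-1 and B7-1; Test system: purified 2C TCR transgenic mouse naive CD8+ T cells; Measured by: cytometric PE anti-B7-1 and Alexa647 anti-CD8 signals after 1% paraformaldehyde fixation; Timing: binding step 1.5 h, 37 °C, antibody labelling 20 min, ice.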
HKDC1 act conf2 = HKDC1 hexokinase activators, confirmation, biochemical, single concentration; recombinant HKDC1, G6PDH/diaphorase resazurin fluorescence; stronger effect = lower value; inhibition, % at 20 µM; shares compounds with HKDC1 inhibitor; AID 504708, 2011; hit rate 14% among 740;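 active means inhibition at or below a set negative limit, negative inhibition meaning the enzyme was activated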
Active calls of the source: *; . = not tested or not shown.

SMILES | HKDC1 inhibitor | PKA-R2B activ | PfG6PD inh | ATG4B inh | PKA-R1A act | T cell modulator | HKDC1 act conf2
COc1ccc(-c2noc(CN(C)C(=O)c3ccoc3C)n2)cc1 | -5.9 | -1.6 | -8.0 | -9.8 | 2.9 | 189.0 | .
CC(=O)n1cc(N(C(=O)CCl)c2ccc([N+](=O)[O-])cc2)c2ccccc21 | 48.4* | -0.7 | 0.3 | 5.5 | -8.4 | 413.9 | 40.9
COc1ccc(NC(=O)C[C@H]2C(=O)N(CCc3ccccc3)C[C@@H]2Cc2ccccc2)cc1 | . | 8.0 | 0.1 | . | -20.2 | . | .
COC(=O)c1ccc2c(=O)[nH]c(CSc3nc(C)cs3)nc2c1 | -3.4 | -3.9 | -6.3 | 1.2 | 7.7 | 307.9 | .
COc1cc(/C=C2\SC(=O)N(c3ccc(Cl)cc3)C2=O)cc([N+](=O)[O-])c1O | 44.4* | -6.4 | 15.6 | 5.7 | -7.6 | . | -26.7
COc1ccc(C(=O)/C=C/c2ccsc2)cc1CSCC(=O)O | 35.7* | -17.2 | -0.2 | 6.2 | -2.0 | 378.2 | -10.2
COc1ccc(OC)c(S(=O)(=O)NCC(=O)O)c1 | -2.4 | -3.2 | 7.6 | -4.7 | 0.4 | 227.5 | .
C[C@H](CO)N1C[C@H](C)[C@@H](CN(C)S(=O)(=O)c2ccc(F)cc2)OCc2cn(nn2)CCCC1=O | . | -1.5 | -7.3 | . | -9.5 | . | .
Cc1onc(-c2ccccc2)c1C(=O)NNC(=S)NC(=O)c1ccc(Br)cc1 | -51.2 | 3.6 | -34.6 | -1.4 | 5.3 | 263.7 | -56.7*
S=C1Cc2ccccc2N1 | -302.6 | 4.9 | 67.1* | -4.2 | -2.9 | . | -191.7*
CCOC(=O)CSc1nnc(NC(=O)c2ccc3c(c2)OCO3)s1 | -7.7 | -2.1 | 49.6 | -3.4 | -2.1 | 192.2 | .
Oc1cccc(Nc2c3ccccc3nc3ccccc23)c1 | 6.8 | 6.6 | 0.9 | -1.4 | 0.2 | 73.8 | .
COc1ccc(S(=O)(=O)Nc2ccc(O)c3ccccc23)cc1 | 45.7* | -5.5 | 39.6 | -12.1 | 1.2 | 359.1 | 51.2
O=C(CNC(=O)N1CC(=O)Nc2ccccc21)NCCc1c[nH]c2ccccc12 | 1.4 | 1.0 | -7.6 | -2.2 | -11.9 | 214.3 | .
O=C(CSc1nnnn1-c1ccccc1)Nc1ncc(Cc2ccccc2Cl)s1 | -2.0 | 0.3 | -4.6 | -2.2 | -1.8 | 292.9 | .
CC(=O)N1CCN(C2c3cccc4cccc(c34)C2NS(=O)(=O)c2ccccc2)CC1 (stereo not drawn) | -49.4 | 2.3 | -22.4 | -0.7 | -2.8 | 218.9 | -45.3*
Cc1cc2cc(CCNC(=O)c3cccc([N+](=O)[O-])c3)c(=O)[nH]c2cc1C | 40.1* | 13.3 | 8.9 | -13.8 | 3.8 | 246.4 | 16.1
Cc1ccc(-n2c(O)c(C=Nc3ccccc3-c3n[nH]c(=S)[nH]c3=O)c3ccccc3c2=O)cc1C | 20.2 | -2.0 | -22.3 | 19.2 | -1.4 | . | .
O=C(CSc1nc2c(c(=O)n1-c1ccc(Br)cc1)SCC2)NCc1ccco1 | -8.3 | -9.2 | 8.8 | 13.7 | 10.0 | 278.5 | .
Cc1cnccc1CNC(=O)C1CCC(=O)N(Cc2ccc(Cl)cc2)C1 (stereo not drawn) | -4.5 | -4.5 | 9.0 | 13.3 | -7.1 | 676.1 | .
Cc1onc(C(=O)Nc2ccc(OC(F)(F)F)cc2)c1[N+](=O)[O-] | 79.1* | -0.6 | 12.2 | 2.6 | -5.3 | 337.4 | -14.9
CN(C)CC1CCC/C(=C\c2ccc(OC(=O)c3ccc(Cl)cc3)cc2)C1=O (stereo not drawn) | 36.6* | 1.2 | 31.3 | 0.8 | 2.5 | . | -6.6
CCOc1cc(/C=C2\C(=O)N(c3ccc(C(N)=O)cc3)N=C2C)ccc1OC(=O)c1cccs1 | 16.5 | 2.1 | -3.1 | 27.0 | -7.0 | 154.3 | .
Cc1nc2sc3c(NCc4ccco4)ncnc3c2c2c1COC(C)(C)C2 | 35.2* | -4.8 | 62.3* | -7.7 | -2.8 | 244.3 | 37.2

Source: PubChem BioAssay (several laboratories)
